ChEMBL document CHEMBL3045565, “Microwave synthesis, characterization and bio-efficacy evaluation of novel chalcone based 6-carbethoxy-2-cyclohexen-1-one and 2H-indazol-3-ol derivatives” (Eur J Med Chem, 2013)
Converted amounts (≈) assume the structure as drawn.

How the values were obtained:
Format in all cases: functional
[1] = system: Radical scavenging activity; assay: Antioxidant activity assessed as DPPH free radical scavenging activity at 200 ug/mL after 20 min by UV-Vis spectrophotometric analysis
Procedure, shortened: (§1)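 DPPH radical scavenging: samples were held at room temperature for 20 min in the dark, and absorbance was read at 517 nm. The control contained DMSO without compound, and methanol was used for baseline correction. Scavenging percentage was calculated from the absorbances.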

[2] = system: Radical scavenging activity; assay: Antioxidant activity assessed as DPPH free radical scavenging activity at 10 ug/mL after 20 min by UV-Vis spectrophotometric analysis; procedure, shortened: as §1
[3] = system: Radical scavenging activity; assay: Antioxidant activity assessed as DPPH free radical scavenging activity at 300 ug/mL after 20 min by UV-Vis spectrophotometric analysis; procedure, shortened: as §1
[4] = system: Radical scavenging activity; assay: Antioxidant activity assessed as DPPH free radical scavenging activity after 20 min by UV-Vis spectrophotometric analysis; set-up: concentration or dose not given beside the values; procedure, shortened: as §1
[5] = system: Radical scavenging activity; assay: Antioxidant activity assessed as DPPH free radical scavenging activity at 400 ug/mL after 20 min by UV-Vis spectrophotometric analysis; procedure, shortened: as §1
Xanthomonas oryzae [6] = assay: Antibacterial activity against Xanthomonas oryzae ITCC B-47 assessed as as growth inhibition at 100 ug/disk after 24 hr by disk diffusion method; conditions: ITCC B-47, 24 h, read-out: DIZ
Staphylococcus aureus [7] = assay: Antibacterial activity against Staphylococcus aureus MTCC 3160 assessed as growth inhibition at 100 ug/disk after 24 hr by disk diffusion method; conditions: MTCC 3160, 24 h, read-out: DIZ
Procedure, shortened: (§2)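 Disk diffusion on nutrient agar. Strains kept on NA slants at 37 °C and subcultured in nutrient broth before testing. A log-phase culture was spread on solidified medium, and sterile disks were loaded with compound from DMSO stock. DMSO served as control, with commercial antibiotics for reference. Plates ran 24 h at 37 °C, and inhibition zones (mm) were read in quadruplicate.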

[8] = system: Radical scavenging activity; assay: Antioxidant activity assessed as DPPH free radical scavenging activity at 500 ug/mL after 20 min by UV-Vis spectrophotometric analysis; procedure, shortened: as §1
Klebsiella pneumoniae [9] = assay: Antibacterial activity against Klebsiella pneumoniae MTCC 7028 assessed as growth inhibition after 24 hr by broth dilution method; conditions: MTCC 7028, 24 h
Procedure, shortened: (§3)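 Broth dilution, with streptomycin as the standard. MIC was taken as the lowest concentration giving more than 90% bacterial inhibition.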

[10] = system: Radical scavenging activity; assay: Antioxidant activity assessed as DPPH free radical scavenging activity at 40 ug/mL after 20 min by UV-Vis spectrophotometric analysis; procedure, shortened: as §1
Rhizoctonia solani = assay: Antifungal activity against Rhizoctonia solani ITCC 5563 by food poisoning method
Procedure, shortened: (§4)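 Poisoned food technique on PDA at several concentrations. A 5 mm mycelial plug from the growing edge of a 2-week-old colony was placed inoculum-side down at the plate centre. Plates incubated at 27 °C until control growth was nearly complete. Colony diameter measured, percent inhibition calculated against control, LC50 derived. Four replicates per treatment.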

Athelia rolfsii = assay: Antifungal activity against Athelia rolfsii ITCC 6181 by food poisoning method; conditions: Agroathelia rolfsii; procedure, shortened: as §4
[11] = system: Radical scavenging activity; assay: Antioxidant activity assessed as DPPH free radical scavenging activity at 20 ug/mL after 20 min by UV-Vis spectrophotometric analysis; procedure, shortened: as §1
[12] = system: Radical scavenging activity; assay: Antioxidant activity assessed as DPPH free radical scavenging activity at 100 ug/mL after 20 min by UV-Vis spectrophotometric analysis; procedure, shortened: as §1
[13] = system: Radical scavenging activity; assay: Antioxidant activity assessed as DPPH free radical scavenging activity at 60 ug/mL after 20 min by UV-Vis spectrophotometric analysis; procedure, shortened: as §1
Klebsiella pneumoniae [14] = assay: Antibacterial activity against Klebsiella pneumoniae MTCC 7028 assessed as growth inhibition at 100 ug/disk after 24 hr by disk diffusion method; conditions: MTCC 7028, 24 h, read-out: DIZ; procedure, shortened: as §2
Bacillus pumilus [15] = assay: Antibacterial activity against Bacillus pumilus MTCC 2466 assessed as growth inhibition at 100 ug/disk after 24 hr by disk diffusion method; conditions: MTCC 2466, 24 h, read-out: DIZ; procedure, shortened: as §2
Bacillus thuringiensis [16] = assay: Antibacterial activity against Bacillus thuringiensis MTCC 6941 assessed as growth inhibition at 100 ug/disk after 24 hr by disk diffusion method; conditions: MTCC 6941, 24 h, read-out: DIZ; procedure, shortened: as §2
[17] = system: Radical scavenging activity; assay: Antioxidant activity assessed as DPPH free radical scavenging activity at 80 ug/mL after 20 min by UV-Vis spectrophotometric analysis; procedure, shortened: as §1
Dickeya chrysanthemi [18] = assay: Antibacterial activity against Erwinia chrysanthemi ITCC B-40 assessed as as growth inhibition at 100 ug/disk after 24 hr by disk diffusion method; conditions: ITCC B-40, 24 h, read-out: DIZ; procedure, shortened: as §2
Pseudomonas aeruginosa [19] = assay: Antibacterial activity against Pseudomonas aeruginosa MTCC 2581 assessed as growth inhibition at 100 ug/disk after 24 hr by disk diffusion method; conditions: MTCC 2581, 24 h, read-out: DIZ; procedure, shortened: as §2
Bacillus thuringiensis [20] = assay: Antibacterial activity against Bacillus thuringiensis MTCC 6941 assessed as growth inhibition at 25 ug/disk after 24 hr by disk diffusion method; conditions: MTCC 6941, 24 h, read-out: DIZ
Dickeya chrysanthemi [21] = assay: Antibacterial activity against Erwinia chrysanthemi ITCC B-40 assessed as as growth inhibition at 25 ug/disk after 24 hr by disk diffusion method; conditions: ITCC B-40, 24 h, read-out: DIZ
Staphylococcus aureus [22] = assay: Antibacterial activity against Staphylococcus aureus MTCC 3160 assessed as growth inhibition at 25 ug/disk after 24 hr by disk diffusion method; conditions: MTCC 3160, 24 h, read-out: DIZ
Xanthomonas oryzae [23] = assay: Antibacterial activity against Xanthomonas oryzae ITCC B-47 assessed as as growth inhibition at 25 ug/disk after 24 hr by disk diffusion method; conditions: ITCC B-47, 24 h, read-out: DIZ
Klebsiella pneumoniae [24] = assay: Antibacterial activity against Klebsiella pneumoniae MTCC 7028 assessed as growth inhibition at 25 ug/disk after 24 hr by disk diffusion method; conditions: MTCC 7028, 24 h, read-out: DIZ
Pseudomonas aeruginosa [25] = assay: Antibacterial activity against Pseudomonas aeruginosa MTCC 2581 assessed as growth inhibition at 25 ug/disk after 24 hr by disk diffusion method; conditions: MTCC 2581, 24 h, read-out: DIZ
Bacillus pumilus [26] = assay: Antibacterial activity against Bacillus pumilus MTCC 2466 assessed as growth inhibition at 25 ug/disk after 24 hr by disk diffusion method; conditions: MTCC 2466, 24 h, read-out: DIZ
Dickeya chrysanthemi [27] = assay: Antibacterial activity against Erwinia chrysanthemi ITCC B-40 assessed as as growth inhibition after 24 hr by broth dilution method; conditions: ITCC B-40, 24 h; procedure, shortened: as §3
[28] = system: Radical scavenging activity; assay: Antioxidant activity assessed as DPPH free radical scavenging activity at 0.2 ug/mL after 20 min by UV-Vis spectrophotometric analysis
Procedure, shortened: (§5)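 DPPH radical scavenging: samples held at room temperature for 20 min in the dark, then absorbance read at 517 nm. Control was DMSO without compound; methanol used for baseline correction. Percent scavenging calculated from absorbance relative to control.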

[29] = system: Radical scavenging activity; assay: Antioxidant activity assessed as DPPH free radical scavenging activity at 3 ug/mL after 20 min by UV-Vis spectrophotometric analysis; procedure, shortened: as §5
[30] = system: Radical scavenging activity; assay: Antioxidant activity assessed as DPPH free radical scavenging activity at 0.8 ug/mL after 20 min by UV-Vis spectrophotometric analysis; procedure, shortened: as §5
[31] = system: Radical scavenging activity; assay: Antioxidant activity assessed as DPPH free radical scavenging activity at 1 ug/mL after 20 min by UV-Vis spectrophotometric analysis; procedure, shortened: as §5
[32] = system: Radical scavenging activity; assay: Antioxidant activity assessed as DPPH free radical scavenging activity at 0.1 ug/mL after 20 min by UV-Vis spectrophotometric analysis; procedure, shortened: as §5
[33] = system: Radical scavenging activity; assay: Antioxidant activity assessed as DPPH free radical scavenging activity at 0.4 ug/mL after 20 min by UV-Vis spectrophotometric analysis; procedure, shortened: as §5
[34] = system: Radical scavenging activity; assay: Antioxidant activity assessed as DPPH free radical scavenging activity at 0.6 ug/mL after 20 min by UV-Vis spectrophotometric analysis; procedure, shortened: as §5
[35] = system: Radical scavenging activity; assay: Antioxidant activity assessed as DPPH free radical scavenging activity at 2 ug/mL after 20 min by UV-Vis spectrophotometric analysis; procedure, shortened: as §5
[36] = system: Radical scavenging activity; assay: Antioxidant activity assessed as DPPH free radical scavenging activity at 4 ug/mL after 20 min by UV-Vis spectrophotometric analysis; procedure, shortened: as §5

Structure (SMILES) | Activity [4] | IC50 [4] | zone of inhibition at 100 µg/disc (Xanthomonas oryzae [6]) | zone of inhibition at 100 µg/disc (Staphylococcus aureus [7]) | MIC (Klebsiella pneumoniae [9]) | LC50 (Rhizoctonia solani) | LC50 (Athelia rolfsii) | zone of inhibition at 100 µg/disc (Klebsiella pneumoniae [14]) | zone of inhibition at 100 µg/disc (Bacillus pumilus [15]) | zone of inhibition at 100 µg/disc (Bacillus thuringiensis [16]) | zone of inhibition at 100 µg/disc (Dickeya chrysanthemi [18]) | zone of inhibition at 100 µg/disc (Pseudomonas aeruginosa [19]) | zone of inhibition at 25 µg/disc (Bacillus thuringiensis [20]) | zone of inhibition at 25 µg/disc (Dickeya chrysanthemi [21]) | zone of inhibition at 25 µg/disc (Staphylococcus aureus [22]) | zone of inhibition at 25 µg/disc (Xanthomonas oryzae [23]) | zone of inhibition at 25 µg/disc (Klebsiella pneumoniae [24]) | zone of inhibition at 25 µg/disc (Pseudomonas aeruginosa [25]) | zone of inhibition at 25 µg/disc (Bacillus pumilus [26]) | MIC (Dickeya chrysanthemi [27]) | also measured
O=c1[nH][nH]c2c1C(c1ccccc1)CC(c1ccc(F)cc1)=C2 (configuration not stated) | 70.5% | 23.71 µg/mL (≈ 77.4 µM) | 0 mm | 0 mm | 24.7 µg/mL (≈ 80.6 µM) | 669 µg/mL (≈ 2180 µM) | 912 µg/mL (≈ 2980 µM) | 15 mm | 0 mm | 0 mm | 0 mm | 0 mm | – | – | – | – | – | – | – | – | Activity [1]: 92.2%; Activity [2]: 23.5%; Activity [3]: 90.7%; Activity [5]: 90.8%; Activity [8]: 90.8%; Activity [10]: 70.5%; Activity [11]: 30.4%; Activity [12]: 91%; Activity [13]: 86.9%; Activity [17]: 89%
CN[C@@H]1[C@H](O[C@H]2[C@H](O[C@H]3[C@H](O)[C@@H](O)[C@H](N=C(N)N)[C@@H](O)[C@@H]3N=C(N)N)O[C@@H](C)[C@]2(O)C=O)O[C@@H](CO)[C@H](O)[C@H]1O [STREPTOMYCIN] | – | – | – | – | 3.1 µg/mL (≈ 5.33 µM) | – | – | – | – | – | – | – | 20 mm | 20 mm | 20 mm | 20 mm | 20 mm | 20 mm | 15 mm | 4.6 µg/mL (≈ 7.91 µM) | –
NC[C@H]1O[C@H](O[C@H]2[C@H](O)[C@@H](O[C@H]3O[C@H](CO)[C@@H](O)[C@H](N)[C@H]3O)[C@H](N)C[C@@H]2N)[C@H](O)[C@@H](O)[C@@H]1O [KANAMYCIN] | – | – | – | – | – | – | – | – | – | – | – | – | 15 mm | 0 mm | 10 mm | 0 mm | 15 mm | 0 mm | 0 mm | – | –
CC1(C)S[C@@H]2[C@H](NC(=O)[C@H](N)c3ccccc3)C(=O)N2[C@H]1C(=O)O [AMPICILLIN] | – | – | – | – | – | – | – | – | – | – | – | – | 0 mm | 20 mm | 10 mm | 5 mm | 10 mm | 10 mm | 20 mm | – | –
O=C(O)c1cc(O)c(O)c(O)c1 [GALLIC ACID] | 21.4% | 1.28 µg/mL (≈ 7.52 µM) | – | – | – | – | – | – | – | – | – | – | – | – | – | – | – | – | – | – | Activity [28]: 15.8%; Activity [29]: 88.9%; Activity [30]: 34.4%; Activity [31]: 41%; Activity [32]: 13.9%; Activity [33]: 21.4%; Activity [34]: 28%; Activity [35]: 73.6%; Activity [36]: 89.9%
CCOC(=O)C1C(=O)C=C(c2ccc(Cl)cc2)CC1c1ccc(OC)cc1 (configuration not stated) | 4.74% | – | 0 mm | 0 mm | – | 58 µg/mL (≈ 151 µM) | 372 µg/mL (≈ 967 µM) | 0 mm | 0 mm | 0 mm | 15 mm | 0 mm | – | – | – | – | – | – | – | 73.6 µg/mL (≈ 191 µM) | –
